The subject of one experiment is HeLa. As to the kind of experiment: Cytotoxicity against human HeLa cells. Type of experiment: functional, cell-based.
A further experiment deals with TF-1. As to the kind of experiment: Cytotoxicity against human TF1 cells. Type of experiment: functional, cell-based.
The test system of a further experiment is Artemia salina. As to the kind of experiment: Toxicity against Artemia salina. It counts as organism-based.
A further experiment concerns Candida albicans. As to the kind of experiment: Antimicrobial activity against Candida albicans at 5 and 10 ug after 24 hrs by agar diffusion method. Type of experiment: functional, organism-based. The method, boiled down:
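Disks (5 mm) carrying 5 or 10 µg of compound in MeOH were placed on YPD agar plates inoculated with C. albicans. Inhibition zones were read after 24 h at 27 °C. Solvent-only disks served as controls.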

The test system of another experiment is Staphylococcus aureus. As to the kind of experiment: Antimicrobial activity against Staphylococcus aureus ATCC 25923 at 5 and 10 ug after 24 hrs by agar diffusion method. It counts as functional, organism-based. In a few lines: (§1)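 Paper disks (5 mm) loaded with 5 or 10 µg of compound in MeOH, set on LB agar plates seeded with the test bacterium. Incubated 24 h at 37 °C, then inhibition zone diameters recorded. Disks carrying solvent only served as controls.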

A further experiment relates to Bacillus subtilis. As to the kind of experiment: Antimicrobial activity against Bacillus subtilis 168 at 5 and 10 ug after 24 hrs by agar diffusion method. Type of experiment: functional, organism-based. The method, boiled down: as §1

≈ marks a conversion by molar mass, not a printed value. Calls of active or inactive are those of the source. The rule behind the calls is not given here.

As to `CC(C)CCCCCCCCCCC/C(O)=C1\C(=O)CN(C)C1=O`, the result in the experiment on HeLa and with TF-1 was inactive.
With `CCCCCCCCCCCCC/C(O)=C1\C(=O)CN(C)C1=O` [MELOPHLIN G], the result in the experiment on HeLa and in the experiment with TF-1 was inactive. In the experiment with Artemia salina, this compound displayed an IC50 of 48.8 µg/mL (≈ 151 µM).
Regarding `CCC(C)CCCCCCCC/C(O)=C1\C(=O)C(C)N(C)C1=O` (configuration not stated), the result with HeLa and in the experiment with TF-1 was inactive.
Take `CC(C)CCCCCCCCCCCC/C(O)=C1\C(=O)CN(C)C1=O`: the outcome with HeLa and with TF-1 was inactive.
Regarding `CCCCCCCC(C)CCC/C(O)=C1\C(=O)C(C)N(C)C1=O` (configuration not stated) [MELOPHLIN C], the outcome with Candida albicans, in the experiment with Staphylococcus aureus and in the experiment with Bacillus subtilis was Active. Further, the outcome in the experiment with HeLa and with TF-1 was inactive. This compound displayed an IC50 in the experiment with Artemia salina of 36.6 µg/mL (≈ 113 µM).
In the case of `CC(C)CCCCCCCCC/C(O)=C1\C(=O)C(C)N(C)C1=O` (configuration not stated), the outcome in the experiment with HeLa and in the experiment with TF-1 was inactive.
With `CCCCCCCCCCC/C(O)=C1\C(=O)C(C)N(C)C1=O` (configuration not stated), the outcome with HeLa and with TF-1 was inactive.
As for `CCC(C)CCCCCCCCCC/C(O)=C1\C(=O)CN(C)C1=O` (configuration not stated) [MELOPHLIN I], the result in the experiment on HeLa and in the experiment with TF-1 was inactive. The IC50 in the experiment on Artemia salina came to 52.6 µg/mL (≈ 156 µM).

For the origin of these results see ChEMBL document CHEMBL1158886, “Melophlins C-O, thirteen novel tetramic acids from the marine sponge Melophlus sarassinorum” (J Nat Prod, 2003).
